From ChEMBL document CHEMBL1148185, “New cyanocyclines from a cyanide-treated broth of Streptomyces lusitanus” (1993)
In brackets after ≈: the same amount, converted by molar mass. Activity calls are given as the source filed them. The rule behind the calls is not given here.

What was measured:
Assay type in all cases: functional
Proteus vulgaris = assay: Antibacterial activity against Proteus vulgaris after 16 to 20 hrs
Procedure, shortened: (§1)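 Broth microdilution MIC. Bacteria grown in brain heart infusion (BHI) broth at 37° for 24 h, then subcultured into fresh BHI for 8 h. Cultures diluted in 0.9% NaCl to McFarland 0.5 (ca. 10^8 cfu/ml), then diluted 20-fold in BHI. Two-fold antibiotic dilution series; 50 μl drug plus 50 μl culture per well. Incubated at 37° for 16–20 h.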

Serratia marcescens = assay: Antibacterial activity against Serratia marcescens ATCC 13880 after 16 to 20 hrs; procedure, shortened: as §1
Bacillus subtilis = assay: Antibacterial activity against Bacillus subtilis ATCC 6633 after 16 to 20 hrs; procedure, shortened: as §1
Enterococcus faecalis = assay: Antibacterial activity against Streptococcus faecalis ATCC 29212 after 16 to 20 hrs; procedure, shortened: as §1
Klebsiella pneumoniae = assay: Antibacterial activity against Klebsiella pneumoniae A-''AD'' after 16 to 20 hrs; procedure, shortened: as §1
Escherichia coli = assay: Antibacterial activity against Escherichia coli ATCC 10536 after 16 to 20 hrs; procedure, shortened: as §1
Micrococcus luteus = assay: Antibacterial activity against Micrococcus luteus ATCC 4698 after 16 to 20 hrs; procedure, shortened: as §1

Row | Compound | Activity (Proteus vulgaris) | Activity (Serratia marcescens) | Activity (Bacillus subtilis) | Activity (Enterococcus faecalis) | Activity (Klebsiella pneumoniae) | Activity (Escherichia coli) | Activity (Micrococcus luteus) | MIC (Proteus vulgaris) [µg/mL] | MIC (Serratia marcescens) [µg/mL] | MIC (Bacillus subtilis) [µg/mL] | MIC (Enterococcus faecalis) [µg/mL] | MIC (Klebsiella pneumoniae) [µg/mL] | MIC (Escherichia coli) [µg/mL] | MIC (Micrococcus luteus) [µg/mL]
1 | COc1c(C)c(O)c2c(c1O)[C@@H](CO)N1[C@H]3[C@@H]4[C@@H](C[C@H]([C@H]1C#N)N4C)[C@@H]1OCCN1[C@@H]23 | Active | Active | Active | Active | Active | Active | Active | – | – | – | – | – | – | –
2 | COC1=C(C)C(=O)C2=C(C1=O)[C@@H](CO)N1[C@H]3[C@H]4N[C@H](C[C@H]4[C@@H]4OCCN4[C@@H]23)[C@H]1C#N [CYANOCYCLINE B] | – | – | – | – | – | – | – | 1 (≈ 2.42 µM) | 0.5 (≈ 1.21 µM) | 0.016 (≈ 0.0388 µM) | 0.25 (≈ 0.606 µM) | 0.031 (≈ 0.0752 µM) | 0.25 (≈ 0.606 µM) | 0.063 (≈ 0.153 µM)
3 | COC1=C(C)C(=O)C2=C(C1=O)[C@@H](CO)N1[C@H]3[C@H]4[C@@H](C[C@H]([C@H]1C#N)N4C)[C@@H]1OCCN1[C@@H]23 [CYANOCYCLINE A] | – | – | – | – | – | – | – | 0.25 (≈ 0.586 µM) | 0.5 (≈ 1.17 µM) | 0.031 (≈ 0.0727 µM) | 0.25 (≈ 0.586 µM) | 0.125 (≈ 0.293 µM) | 0.125 (≈ 0.293 µM) | 0.031 (≈ 0.0727 µM)
4 | COC1=C(C)C(=O)C2=C(C1=O)[C@@H](CO)N1[C@H]3[C@@H]4[C@@H](C[C@H]([C@H]1C#N)N4C)[C@H](C#N)N(CCO)[C@@H]23 [CYANOCYCLINE D] | – | – | – | – | – | – | – | 0.5 (≈ 1.1 µM) | 0.25 (≈ 0.551 µM) | 0.061 (≈ 0.135 µM) | 0.25 (≈ 0.551 µM) | 0.125 (≈ 0.276 µM) | 0.5 (≈ 1.1 µM) | 0.125 (≈ 0.276 µM)
5 | COc1c(C)c(OC)c2c(c1OC)[C@@H](CO)N1[C@H]3[C@@H]4[C@@H](C[C@H]([C@H]1C#N)N4C)[C@@H]1OCCN1[C@@H]23 | inactive | inactive | inactive | inactive | inactive | inactive | inactive | – | – | – | – | – | – | –
6 | COC1=C(C)C(=O)C2=C(C1=O)[C@@H](CO)N1[C@H]3[C@H]4N[C@H](C[C@H]4[C@@H]4OCCN4[C@@H]23)[C@@H]1O | Active | Active | Active | Active | Active | Active | Active | – | – | – | – | – | – | –
7 | COc1c(C)c(O)c2c(c1O)[C@@H](CO)N1[C@H]3[C@@H]4[C@@H](C[C@H]([C@H]1O)N4C)[C@@H]1OCCN1[C@@H]23 | Active | Active | Active | Active | Active | Active | Active | – | – | – | – | – | – | –
